Source: ChEMBL document CHEMBL2401735, “Synthesis and cytotoxicity of novel (thiazol-2-yl)hydrazine derivatives as promising anti-Candida agents” (Eur J Med Chem, 2013)
Values after ≈ are worked out from the molar mass of the structure shown.

These molecules were tested on Nakaseomyces glabratus (assay: Anticandida activity against Candida glabrata clinical isolate assessed as growth inhibition after 24 hrs by broth microdilution method). Details: not given.
Format: functional
Method in brief: (§1)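 Clinical Candida isolates subcultured for purity and optimal growth before testing; compounds dissolved in DMSO. Broth microdilution per NCCLS in Sabouraud dextrose broth, serial dilutions, inoculum about 10³/mL, with growth control and medium-only control; 24 h incubation at 37 °C. MIC is the lowest concentration giving complete visible inhibition.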

SMILES | MIC [µg/mL]
CCCC/C(CC)=N/Nc1nc(-c2ccc(Cl)cc2Cl)cs1 | 4 (≈ 11.2 µM)
COc1ccc(-c2csc(NN=C3CCCCCCC3)n2)c(OC)c1 | 256 (≈ 712 µM)
COc1ccc(-c2csc(N/N=C(\C)C3CCCCC3)n2)cc1 | 4 (≈ 12.1 µM)
CCC/C(C)=N/Nc1nc(-c2ccc(Cl)cc2Cl)cs1 | 2 (≈ 6.09 µM)
CCC(CC)=NNc1nc(-c2ccc(OC)cc2)cs1 | 32 (≈ 111 µM)
COc1ccc(-c2csc(NN=C3CCCCCCC3)n2)cc1 | 4 (≈ 12.1 µM)

These molecules were tested on Enterobacter sp. (assay: Antibacterial activity against Enterobacter spp. assessed as growth inhibition after 18 to 22 hrs by broth microdilution method). Details: not given.
Format: functional
Method in brief: (§2)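 Bacterial isolates subcultured for purity, identified conventionally. Broth microdilution per NCCLS in Mueller-Hinton II broth; plates with growth control (no compound) and medium-only control, incubated 18-22 h at 35 °C. MIC taken as lowest concentration giving complete growth inhibition by unaided eye.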

SMILES | MIC [µg/mL]
CCCC/C(CC)=N/Nc1nc(-c2ccc(Cl)cc2Cl)cs1 | > 256
COc1ccc(-c2csc(NN=C3CCCCCCC3)n2)c(OC)c1 | > 256
COc1ccc(-c2csc(N/N=C(\C)C3CCCCC3)n2)cc1 | > 256
CCC/C(C)=N/Nc1nc(-c2ccc(Cl)cc2Cl)cs1 | > 256
CCC(CC)=NNc1nc(-c2ccc(OC)cc2)cs1 | > 256
COc1ccc(-c2csc(NN=C3CCCCCCC3)n2)cc1 | > 256

What follows are molecules tested on [Candida] sake (assay: Anticandida activity against Candida sake clinical isolate assessed as growth inhibition after 24 hrs by broth microdilution method). Details: Fermentozyma sake.
Format: functional
Method in brief: as §1

SMILES | MIC [µg/mL]
CCCC/C(CC)=N/Nc1nc(-c2ccc(Cl)cc2Cl)cs1 | 8 (≈ 22.5 µM)
COc1ccc(-c2csc(NN=C3CCCCCCC3)n2)c(OC)c1 | 256 (≈ 712 µM)
COc1ccc(-c2csc(N/N=C(\C)C3CCCCC3)n2)cc1 | 16 (≈ 48.6 µM)
CCC/C(C)=N/Nc1nc(-c2ccc(Cl)cc2Cl)cs1 | 256 (≈ 780 µM)
CCC(CC)=NNc1nc(-c2ccc(OC)cc2)cs1 | 256 (≈ 885 µM)
COc1ccc(-c2csc(NN=C3CCCCCCC3)n2)cc1 | 16 (≈ 48.6 µM)

Each molecule was assayed on Candida parapsilosis (assay: Anticandida activity against Candida parapsilosis clinical isolate assessed as growth inhibition after 24 hrs by broth microdilution method). Details: Lodderomyces parapsilosis.
Format: functional
Method in brief: as §1

SMILES | MIC [µg/mL]
CCCC/C(CC)=N/Nc1nc(-c2ccc(Cl)cc2Cl)cs1 | 8 (≈ 22.5 µM)
COc1ccc(-c2csc(NN=C3CCCCCCC3)n2)c(OC)c1 | 256 (≈ 712 µM)
COc1ccc(-c2csc(N/N=C(\C)C3CCCCC3)n2)cc1 | 16 (≈ 48.6 µM)
CCC/C(C)=N/Nc1nc(-c2ccc(Cl)cc2Cl)cs1 | 256 (≈ 780 µM)
CCC(CC)=NNc1nc(-c2ccc(OC)cc2)cs1 | 256 (≈ 885 µM)
COc1ccc(-c2csc(NN=C3CCCCCCC3)n2)cc1 | 16 (≈ 48.6 µM)

Each molecule was assayed on Escherichia coli (assay: Antibacterial activity against Escherichia coli assessed as growth inhibition after 18 to 22 hrs by broth microdilution method). Details: not given.
Format: functional
Method in brief: as §2

SMILES | MIC [µg/mL]
CCCC/C(CC)=N/Nc1nc(-c2ccc(Cl)cc2Cl)cs1 | > 256
COc1ccc(-c2csc(NN=C3CCCCCCC3)n2)c(OC)c1 | > 256
COc1ccc(-c2csc(N/N=C(\C)C3CCCCC3)n2)cc1 | > 256
CCC/C(C)=N/Nc1nc(-c2ccc(Cl)cc2Cl)cs1 | > 256
CCC(CC)=NNc1nc(-c2ccc(OC)cc2)cs1 | > 256
COc1ccc(-c2csc(NN=C3CCCCCCC3)n2)cc1 | > 256

These molecules were tested on Candida albicans (assay: Anticandida activity against Candida albicans clinical isolate assessed as growth inhibition after 24 hrs by broth microdilution method). Details: not given.
Format: functional
Method in brief: as §1

SMILES | MIC [µg/mL]
CCCC/C(CC)=N/Nc1nc(-c2ccc(Cl)cc2Cl)cs1 | 2 (≈ 5.61 µM)
COc1ccc(-c2csc(NN=C3CCCCCCC3)n2)c(OC)c1 | 64 (≈ 178 µM)
COc1ccc(-c2csc(N/N=C(\C)C3CCCCC3)n2)cc1 | 2 (≈ 6.07 µM)
CCC/C(C)=N/Nc1nc(-c2ccc(Cl)cc2Cl)cs1 | 2 (≈ 6.09 µM)
CCC(CC)=NNc1nc(-c2ccc(OC)cc2)cs1 | 16 (≈ 55.3 µM)
COc1ccc(-c2csc(NN=C3CCCCCCC3)n2)cc1 | 2 (≈ 6.07 µM)

These molecules were tested on Pichia kudriavzevii (assay: Anticandida activity against Candida krusei clinical isolate assessed as growth inhibition after 24 hrs by broth microdilution method). Details: not given.
Format: functional
Method in brief: as §1

SMILES | MIC [µg/mL]
CCCC/C(CC)=N/Nc1nc(-c2ccc(Cl)cc2Cl)cs1 | 4 (≈ 11.2 µM)
COc1ccc(-c2csc(NN=C3CCCCCCC3)n2)c(OC)c1 | 256 (≈ 712 µM)
COc1ccc(-c2csc(N/N=C(\C)C3CCCCC3)n2)cc1 | 16 (≈ 48.6 µM)
CCC/C(C)=N/Nc1nc(-c2ccc(Cl)cc2Cl)cs1 | 256 (≈ 780 µM)
CCC(CC)=NNc1nc(-c2ccc(OC)cc2)cs1 | 256 (≈ 885 µM)
COc1ccc(-c2csc(NN=C3CCCCCCC3)n2)cc1 | 16 (≈ 48.6 µM)

What follows are molecules tested on Staphylococcus aureus (assay: Antibacterial activity against Staphylococcus aureus assessed as growth inhibition after 18 to 22 hrs by broth microdilution method). Details: not given.
Format: functional
Method in brief: as §2

SMILES | MIC [µg/mL]
CCCC/C(CC)=N/Nc1nc(-c2ccc(Cl)cc2Cl)cs1 | > 256
COc1ccc(-c2csc(NN=C3CCCCCCC3)n2)c(OC)c1 | > 256
COc1ccc(-c2csc(N/N=C(\C)C3CCCCC3)n2)cc1 | > 256
CCC/C(C)=N/Nc1nc(-c2ccc(Cl)cc2Cl)cs1 | > 256
CCC(CC)=NNc1nc(-c2ccc(OC)cc2)cs1 | > 256
COc1ccc(-c2csc(NN=C3CCCCCCC3)n2)cc1 | > 256

These molecules were tested on Proteus mirabilis (assay: Antibacterial activity against Proteus mirabilis assessed as growth inhibition after 18 to 22 hrs by broth microdilution method). Details: not given.
Format: functional
Method in brief: as §2

SMILES | MIC [µg/mL]
CCCC/C(CC)=N/Nc1nc(-c2ccc(Cl)cc2Cl)cs1 | > 256
COc1ccc(-c2csc(NN=C3CCCCCCC3)n2)c(OC)c1 | > 256
COc1ccc(-c2csc(N/N=C(\C)C3CCCCC3)n2)cc1 | > 256
CCC/C(C)=N/Nc1nc(-c2ccc(Cl)cc2Cl)cs1 | > 256
CCC(CC)=NNc1nc(-c2ccc(OC)cc2)cs1 | > 256
COc1ccc(-c2csc(NN=C3CCCCCCC3)n2)cc1 | > 256

These molecules were tested on Candida tropicalis (assay: Anticandida activity against Candida tropicalis clinical isolate assessed as growth inhibition after 24 hrs by broth microdilution method). Details: not given.
Format: functional
Method in brief: as §1

SMILES | MIC [µg/mL]
CCCC/C(CC)=N/Nc1nc(-c2ccc(Cl)cc2Cl)cs1 | 4 (≈ 11.2 µM)
COc1ccc(-c2csc(NN=C3CCCCCCC3)n2)c(OC)c1 | 256 (≈ 712 µM)
COc1ccc(-c2csc(N/N=C(\C)C3CCCCC3)n2)cc1 | 16 (≈ 48.6 µM)
CCC/C(C)=N/Nc1nc(-c2ccc(Cl)cc2Cl)cs1 | 4 (≈ 12.2 µM)
CCC(CC)=NNc1nc(-c2ccc(OC)cc2)cs1 | 64 (≈ 221 µM)
COc1ccc(-c2csc(NN=C3CCCCCCC3)n2)cc1 | 16 (≈ 48.6 µM)

These molecules were tested on Klebsiella oxytoca (assay: Antibacterial activity against Klebsiella oxytoca assessed as growth inhibition after 18 to 22 hrs by broth microdilution method). Details: not given.
Format: functional
Method in brief: as §2

SMILES | MIC [µg/mL]
CCCC/C(CC)=N/Nc1nc(-c2ccc(Cl)cc2Cl)cs1 | > 256
COc1ccc(-c2csc(NN=C3CCCCCCC3)n2)c(OC)c1 | > 256
COc1ccc(-c2csc(N/N=C(\C)C3CCCCC3)n2)cc1 | > 256
CCC/C(C)=N/Nc1nc(-c2ccc(Cl)cc2Cl)cs1 | > 256
CCC(CC)=NNc1nc(-c2ccc(OC)cc2)cs1 | > 256
COc1ccc(-c2csc(NN=C3CCCCCCC3)n2)cc1 | > 256

These molecules were tested on Enterococcus faecalis (assay: Antibacterial activity against […] assessed as growth inhibition after 18 to 22 hrs by broth microdilution method). Details: not given.
Format: functional
Method in brief: as §2

SMILES | MIC [µg/mL]
CCCC/C(CC)=N/Nc1nc(-c2ccc(Cl)cc2Cl)cs1 | > 256
COc1ccc(-c2csc(NN=C3CCCCCCC3)n2)c(OC)c1 | > 256
COc1ccc(-c2csc(N/N=C(\C)C3CCCCC3)n2)cc1 | > 256
CCC/C(C)=N/Nc1nc(-c2ccc(Cl)cc2Cl)cs1 | > 256
CCC(CC)=NNc1nc(-c2ccc(OC)cc2)cs1 | > 256
COc1ccc(-c2csc(NN=C3CCCCCCC3)n2)cc1 | > 256

What follows are molecules tested on Streptococcus alpha-hemolyticus (assay: Antibacterial activity against Streptococcus alpha-hemolyticus assessed as growth inhibition after 18 to 22 hrs by broth microdilution method). Details: not given.

SMILES | MIC [µg/mL]
CCCC/C(CC)=N/Nc1nc(-c2ccc(Cl)cc2Cl)cs1 | > 256
COc1ccc(-c2csc(NN=C3CCCCCCC3)n2)c(OC)c1 | > 256
COc1ccc(-c2csc(N/N=C(\C)C3CCCCC3)n2)cc1 | > 256
CCC/C(C)=N/Nc1nc(-c2ccc(Cl)cc2Cl)cs1 | > 256
CCC(CC)=NNc1nc(-c2ccc(OC)cc2)cs1 | > 256
COc1ccc(-c2csc(NN=C3CCCCCCC3)n2)cc1 | > 256

The molecules below were run on Staphylococcus warneri (assay: Antibacterial activity against Staphylococcus warneri assessed as growth inhibition after 18 to 22 hrs by broth microdilution method). Details: not given.
Format: functional
Method in brief: as §2

SMILES | MIC [µg/mL]
CCCC/C(CC)=N/Nc1nc(-c2ccc(Cl)cc2Cl)cs1 | > 256
COc1ccc(-c2csc(NN=C3CCCCCCC3)n2)c(OC)c1 | > 256
COc1ccc(-c2csc(N/N=C(\C)C3CCCCC3)n2)cc1 | > 256
CCC/C(C)=N/Nc1nc(-c2ccc(Cl)cc2Cl)cs1 | > 256
CCC(CC)=NNc1nc(-c2ccc(OC)cc2)cs1 | > 256
COc1ccc(-c2csc(NN=C3CCCCCCC3)n2)cc1 | > 256
